Laboratory results: ChEMBL document CHEMBL4732057, “Design, synthesis and biological evaluation of second-generation benzoylpiperidine derivatives as reversible monoacylglycerol lipase (MAGL) inhibitors” (Eur J Med Chem, 2021)
Active and inactive are the calls of the source. No cut-off for these calls is given here.

Experiments:
[1] = biological target: T1, Monoglyceride lipase (Homo sapiens) (UniProt Q99685); experiment: Reversible inhibition of human recombinant MAGL using 4-nitrophenylacetate as substrate preincubated with enzyme for 0 to 60 mins followed by substrate addition by microplate reader assay; details: time 0-60 min
T1 sequence (whole entry): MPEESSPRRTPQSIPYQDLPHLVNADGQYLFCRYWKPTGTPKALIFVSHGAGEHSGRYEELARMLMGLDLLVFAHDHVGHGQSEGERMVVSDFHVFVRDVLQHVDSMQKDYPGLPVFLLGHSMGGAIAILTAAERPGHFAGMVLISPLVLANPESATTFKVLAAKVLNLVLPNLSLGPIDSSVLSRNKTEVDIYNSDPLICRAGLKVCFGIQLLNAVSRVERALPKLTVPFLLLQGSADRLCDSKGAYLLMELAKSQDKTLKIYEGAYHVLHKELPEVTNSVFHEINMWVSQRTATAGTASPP
Outline: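 MAGL (11 ng/well) preincubated with compound in DMSO for 0, 30 or 60 min. Reaction then started with 4-NPA 500 µM stock, same buffer and read-out as the main assay. IC50 at each time; triplicates of two independent experiments.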

[2] = biological target: T2, Monoglyceride lipase (Mus musculus) (UniProt O35678); experiment: Inhibition of MAGL in mouse brain membrane at 10 uM preincubated for 25 mins followed by TAMRA-FP labeling addition and measured after 5 mins by competitive ABPP based analysis; assay type: cell membranes; details: time 30.0 min
T2 sequence (whole entry): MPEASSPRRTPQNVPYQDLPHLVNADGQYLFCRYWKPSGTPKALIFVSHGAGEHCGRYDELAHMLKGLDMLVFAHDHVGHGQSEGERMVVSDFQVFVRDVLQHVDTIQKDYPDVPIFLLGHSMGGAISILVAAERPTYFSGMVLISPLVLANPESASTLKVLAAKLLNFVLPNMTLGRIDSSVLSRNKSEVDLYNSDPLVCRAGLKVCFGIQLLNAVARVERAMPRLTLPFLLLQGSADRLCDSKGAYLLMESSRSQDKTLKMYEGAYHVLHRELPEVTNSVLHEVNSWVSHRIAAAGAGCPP
Outline: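 Mouse brain membranes, 4 mg/mL in PBS, preincubated 25 min at 25 °C with compound at 10 µM or a range of concentrations. Labelled 5 min with TAMRA-FP at 125 nM final. Proteins resolved on 11% SDS-PAGE and scanned for fluorescence.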

Monoglyceride lipase = biological target: T3, Monoglyceride lipase (Homo sapiens, UniProt Q99685); experiment: Inhibition of human recombinant MAGL using 4-nitrophenylacetate as substrate incubated for 30 mins by microplate reader assay
T3 sequence (Q99685 whole entry): T1 sequence (whole entry)
Outline: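 Human recombinant MAGL, 11 ng/well, in 10 mM Tris pH 7.2 with 1 mM EDTA and 0.1 mg/mL BSA, at room temperature. 4-NPA 133.3 µM stock added; enzyme added last. Absorbance at 405 nm after 30 min, minus a no-enzyme blank for each concentration. Sigmoidal fit; duplicates of three independent experiments.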

[3] = biological target: T4, Fatty-acid amide hydrolase 1 (Homo sapiens) (UniProt O00519); experiment: Inhibition of FAAH in human U937 cells assessed as reduction in [3H]ethanolamine formation using [ethanolamine-1-3H]AEA as substrate at 10 uM incubated for 15 mins by liquid scintillation spectroscopy; assay type: cell-based; details: U-937
T4 sequence (whole entry): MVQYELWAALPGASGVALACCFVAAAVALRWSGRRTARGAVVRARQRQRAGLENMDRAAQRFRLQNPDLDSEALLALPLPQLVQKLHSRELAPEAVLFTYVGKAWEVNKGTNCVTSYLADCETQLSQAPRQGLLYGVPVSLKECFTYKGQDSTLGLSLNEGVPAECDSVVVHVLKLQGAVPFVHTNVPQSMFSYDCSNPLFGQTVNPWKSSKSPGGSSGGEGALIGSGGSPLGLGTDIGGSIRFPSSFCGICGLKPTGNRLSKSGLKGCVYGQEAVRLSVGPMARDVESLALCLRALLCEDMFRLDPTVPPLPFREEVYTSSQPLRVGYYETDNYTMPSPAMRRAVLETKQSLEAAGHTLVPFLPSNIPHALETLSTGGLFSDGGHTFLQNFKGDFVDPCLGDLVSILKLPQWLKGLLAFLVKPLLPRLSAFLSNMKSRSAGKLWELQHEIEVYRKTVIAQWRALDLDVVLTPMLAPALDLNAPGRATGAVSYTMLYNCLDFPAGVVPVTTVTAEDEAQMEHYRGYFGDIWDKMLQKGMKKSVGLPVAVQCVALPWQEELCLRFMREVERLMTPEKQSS
Outline: (§1)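 Intact U937 cells (1.0 × 10^6) in Tris-HCl 10 mM, EDTA 1 mM, 0.1% BSA, pH 8, given compound at 37 °C. Then 15 min at 37 °C with shaking. MAGL: 10 µM 2-OG plus 0.5 nM [3H]2-OG. FAAH: 1 µM AEA plus 2 nM [3H]AEA. Aqueous-phase tritium counted; three experiments in triplicate.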

[4] = Antiproliferative activity against human PDAC-3 cells assessed as inhibition of cell growth incubated for 72 hrs by SRB assay; assay type: functional, cell-based; details: PDAC-3, 72 h
Outline: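 Primary patient-derived PDAC-3 cells, cultured under 20 passages in RPMI-1640 with 10% NBCS. Compounds dissolved in DMSO and tested at 8 concentrations, 156.25 to 20 000 nM. Growth read by sulforhodamine-B assay.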

[5] = biological target: T1, Monoglyceride lipase (Homo sapiens); experiment: Reversible inhibition of human recombinant MAGL using 4-nitrophenylacetate as substrate at 2 uM preincubated with enzyme for 60 mins followed by 40X dilution and 15 mins later incubated with substrate by microplate reader assay; details: time 75.0 min
Outline: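 MAGL (880 ng) incubated 60 min at room temperature with compound at 2 µM in Tris pH 7.2, then diluted 40-fold in buffer. After 15 min, 4-NPA 500 µM stock added and activity read as in the main assay. Compared with 2000 nM and 50 nM undiluted; triplicates of two experiments.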

[6] = biological target: T5, Fatty-acid amide hydrolase 1 (Homo sapiens, UniProt O00519); experiment: Inhibition of FAAH in human U937 cells assessed as reduction in [3H]ethanolamine formation using [ethanolamine-1-3H]AEA as substrate incubated for 15 mins by liquid scintillation spectroscopy; assay type: cell-based, U-937; outline: as §1
T5 sequence (O00519 whole entry): T4 sequence (whole entry)

[7] = Cytotoxicity against cancer-derived human organoids in HGSOC patient assessed as reduction in cell viability up to 100 uM measured after 96 hrs by Celltiter-glo luminescent assay; assay type: functional, Neoplasm; details: dose microM <=100
Outline: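 Organoids from three HGSOC patients. Tissue digested with 2 mg/mL collagenase for 30 min, embedded in BME matrix and cultured. Treated at 100 µM, with carboplatin as positive control. Viability read by CellTiter-Glo luminescence.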

Cannabinoid receptor 2 = Cannabinoid receptor 2 (Homo sapiens, UniProt P34972); experiment: Displacement of [3H]CP55940 from human CB2 receptor at 10 uM incubated for 90 mins by radioligand binding assay
Cannabinoid receptor 2, sequence (P34972 whole entry): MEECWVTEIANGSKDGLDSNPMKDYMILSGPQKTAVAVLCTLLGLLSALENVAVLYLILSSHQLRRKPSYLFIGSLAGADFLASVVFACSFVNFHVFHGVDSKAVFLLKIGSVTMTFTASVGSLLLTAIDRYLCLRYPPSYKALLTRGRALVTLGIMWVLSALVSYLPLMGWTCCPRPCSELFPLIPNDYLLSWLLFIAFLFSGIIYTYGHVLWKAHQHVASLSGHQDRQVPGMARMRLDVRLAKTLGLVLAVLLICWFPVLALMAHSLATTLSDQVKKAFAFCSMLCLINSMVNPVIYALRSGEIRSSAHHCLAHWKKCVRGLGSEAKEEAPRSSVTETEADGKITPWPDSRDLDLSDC
Outline: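 Membranes expressing hCB1 or hCB2 in 50 mM Tris-HCl, 2.5 mM EDTA, 5 mM MgCl2, 0.5% BSA, pH 7.4, incubated with compound and 0.5 nM [3H]CP55,940 for 90 min at 30 °C. Nonspecific binding with 10 µM […]; filtered and counted. Screening at 10 µM; two experiments in triplicate.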

SMILES	inhibition [1]	inhibition [2]	IC50 (Monoglyceride lipase) [nM]	inhibition [3] [%]	IC50 [4] [µM]	inhibition [5]	IC50 [6] [µM]	inhibition (INH) [7] [%]	inhibition (Cannabinoid receptor 2) [%]
O=C(c1ccc(Sc2ccccc2)cc1)C1CCN(C(=O)c2cc(O)c(F)cc2F)CC1	Active	Active	18	22	14.6	Active	> 10	42	< 10
O=C(c1ccc(Sc2ccccc2)cc1)C1CCN(C(=O)c2cc(O)ccc2F)CC1	Active	Active	30	< 10	9.28	Active	> 10	42	< 10
O=C(c1ccc(Cc2ccccc2)cc1)C1CCN(C(=O)c2cc(O)c(F)cc2F)CC1	Active	Active	36	21	12	Active	> 10	18	< 10
O=C(c1ccc(Cc2ccccc2)cc1)C1CCN(C(=O)c2cc(O)ccc2F)CC1	Active	Active	49	< 10	12.5	Active	> 10	42	< 10
